Data reported in ChEMBL document CHEMBL1177827, “Discovery of novel 1H-imidazol-2-yl-pyrimidine-4,6-diamines as potential antimalarials” (Bioorg Med Chem Lett, 2010).
Converted amounts (≈) assume the structure as drawn.

Tests used:
Plasmodium falciparum [1] = test: Antimalarial activity Plasmodium falciparum 3D7; assay type: functional, organism-based
Method in brief: (§1)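 P. falciparum-infected human red blood cell proliferation assay, with SYBR Green staining as the read-out of parasite growth. EC50 is the mean of two experiments. Each plate carries mefloquine, sulfadoxine and artemisinin as internal standards.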

[2] = Metabolic stability in human microsomes assessed as extraction ratio; assay type: ADME, Microsome
[3] = Thermodynamic solubility at pH 6.8; assay type: physicochemical; details: buffer
Method in brief: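 Thermodynamic solubility measured at pH 6.8, reported in […].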

[4] = Metabolic stability in rat microsomes assessed as extraction ratio; assay type: ADME, Microsome
[5] = Metabolic stability in mouse microsomes assessed as extraction ratio; assay type: ADME, Microsome
[6] = Half life in mouse; assay type: ADME, organism-based; details: in vivo
Plasmodium falciparum [7] = test: Antimalarial activity Plasmodium falciparum W2; assay type: functional, organism-based; method in brief: as §1
Plasmodium falciparum [8] = test: Antimalarial activity Plasmodium falciparum K1; assay type: functional, organism-based; method in brief: as §1
Plasmodium falciparum [9] = test: Antimalarial activity Plasmodium falciparum D10; assay type: functional, organism-based; method in brief: as §1
Plasmodium falciparum [10] = test: Antimalarial activity Plasmodium falciparum 3BAG; assay type: functional, organism-based; method in brief: as §1
[11] = Oral bioavailability in mouse; assay type: ADME, organism-based; details: in vivo
Plasmodium falciparum [12] = test: Antimalarial activity Plasmodium falciparum CAMP R; assay type: functional, organism-based; details: CampR; method in brief: as §1
Plasmodium falciparum [13] = test: Antimalarial activity Plasmodium falciparum FCR3; assay type: functional, organism-based; details: FCR-3/Gambia; method in brief: as §1
Plasmodium falciparum [14] = test: Antimalarial activity Plasmodium falciparum Dd2; assay type: functional, organism-based; method in brief: as §1
Plasmodium falciparum [15] = test: Antimalarial activity Plasmodium falciparum D6; assay type: functional, organism-based; method in brief: as §1
Plasmodium falciparum [16] = test: Antimalarial activity Plasmodium falciparum 7G8; assay type: functional, organism-based; method in brief: as §1
Plasmodium falciparum [17] = test: Antimalarial activity Plasmodium falciparum FcB1; assay type: functional, organism-based; details: FcB1/Columbia; method in brief: as §1
Plasmodium falciparum [18] = test: Antimalarial activity Plasmodium falciparum NF54; assay type: functional, organism-based; method in brief: as §1
Plasmodium falciparum [19] = test: Antimalarial activity Plasmodium falciparum C188; assay type: functional, organism-based; method in brief: as §1
[20] = AUC (0 to infinity) in mouse; assay type: ADME, organism-based; design: time infinity; details: plasma
Plasmodium falciparum [21] = test: Antimalarial activity Plasmodium falciparum TM91C235; assay type: functional, organism-based; method in brief: as §1
[22] = Cmax in mouse; assay type: ADME, organism-based; details: in vivo
Plasmodium falciparum [23] = test: Antimalarial activity Plasmodium falciparum HB3; assay type: functional, organism-based; method in brief: as §1

FC(F)(F)Oc1ccc(Nc2cc(Nc3nccn3-c3cc(Br)cc(C(F)(F)F)c3)ncn2)cc1
EC50 (Plasmodium falciparum [1]): 223 nM

CC(C)Oc1nc(Nc2ccc(OC(F)(F)F)cc2)cc(Nc2nccn2-c2cccc(C(F)(F)F)c2)n1
EC50 (Plasmodium falciparum [1]): 60 nM

CSc1nc(Nc2ccc(OC(F)(F)F)cc2)cc(Nc2nccn2-c2cccc(C(F)(F)F)c2)n1
EC50 (Plasmodium falciparum [1]): 107 nM

Cc1nc(Nc2ccc(OC(F)(F)F)cc2)cc(Nc2nccn2-c2cccc(C(=O)NCCCN3CCOCC3)c2)n1
EC50 (Plasmodium falciparum [1]): 67 nM

COc1nc(Nc2ccc(OC(F)(F)F)cc2)cc(Nc2nccn2-c2cccc(C(F)(F)F)c2)n1
EC50 (Plasmodium falciparum [1]): 190 nM

O=C(NCCN1CCOCC1)c1cccc(-n2ccnc2Nc2cc(Nc3ccc(OC(F)(F)F)cc3)ncn2)c1
EC50 (Plasmodium falciparum [1]): 249 nM

C[C@@H]1CC[C@H]2[C@@H](C)C(=O)O[C@@H]3O[C@@]4(C)CC[C@@H]1[C@]32OO4 [ARTEMISININ]
EC50 (Plasmodium falciparum [1]): 10 nM

CS(=O)(=O)c1nc(Nc2ccc(OC(F)(F)F)cc2)cc(Nc2nccn2-c2cccc(C(F)(F)F)c2)n1
EC50 (Plasmodium falciparum [1]): 291 nM

FC(F)(F)Oc1ccc(Nc2cc(Nc3nccn3-c3cccc(C(F)(F)F)c3)nc(N3CCOCC3)n2)cc1
EC50 (Plasmodium falciparum [1]): 113 nM

CN1CCN(c2cc(-n3ccnc3Nc3cc(Nc4ccc(OC(F)(F)F)cc4)ncn3)cc(C(F)(F)F)c2)CC1
EC50 (Plasmodium falciparum [1]): 65 nM

FC(F)(F)Oc1ccc(Nc2nccc(Nc3nccn3-c3cccc(C(F)(F)F)c3)n2)cc1
EC50 (Plasmodium falciparum [1]): 432 nM

CN1CCN(C2CCN(c3cc(-n4ccnc4Nc4cc(Nc5ccc(OC(F)(F)F)cc5)ncn4)cc(C(F)(F)F)c3)CC2)CC1
hepatic extraction ratio [2]: 0.316 | EC50 (Plasmodium falciparum [1]): 90 nM | solubility thermodynamic [3]: 110 µg/mL (≈ 166 µM)

Cc1nc(Nc2ccc(OC(F)(F)F)cc2)cc(Nc2nccn2-c2cccc(C(=O)NCCCN3CCCC3)c2)n1
EC50 (Plasmodium falciparum [1]): 224 nM

FC(F)(F)Oc1ccc(Nc2cc(Nc3nccn3-c3cc(N4CCOCC4)cc(C(F)(F)F)c3)ncn2)cc1
EC50 (Plasmodium falciparum [1]): 532 nM

CNc1nc(Nc2ccc(OC(F)(F)F)cc2)cc(Nc2nccn2-c2cccc(C(F)(F)F)c2)n1
EC50 (Plasmodium falciparum [1]): 54 nM

FC(F)(F)Oc1ccc(Nc2cc(Nc3nccn3-c3cccc(C(F)(F)F)c3)nc(Oc3ccccc3)n2)cc1
EC50 (Plasmodium falciparum [1]): 116 nM

Cc1c(Nc2ccc(OC(F)(F)F)cc2)ncnc1Nc1nccn1-c1cccc(C(F)(F)F)c1
EC50 (Plasmodium falciparum [1]): 4680 nM

FC(F)(F)Oc1ccc(Nc2ccnc(Nc3nccn3-c3cccc(C(F)(F)F)c3)n2)cc1
EC50 (Plasmodium falciparum [1]): 268 nM

FC(F)(F)Oc1ccc(Nc2cc(Nc3nccn3-c3cccc(C(F)(F)F)c3)ncn2)cc1
EC50 (Plasmodium falciparum [1]): 436 nM

FC(F)(F)Oc1ccc(Oc2cc(Nc3nccn3-c3cccc(C(F)(F)F)c3)ncn2)cc1
EC50 (Plasmodium falciparum [1]): 4240 nM

CN1CCN(CCNc2cc(-n3ccnc3Nc3cc(Nc4ccc(OC(F)(F)F)cc4)ncn3)cc(C(F)(F)F)c2)CC1
EC50 (Plasmodium falciparum [1]): 91 nM

CCN1CCCC1CNC(=O)c1cccc(-n2ccnc2Nc2cc(Nc3ccc(OC(F)(F)F)cc3)nc(C)n2)c1 (stereo not given)
hepatic extraction ratio [4]: 0.275 | hepatic extraction ratio [5]: < 0.17 | EC50 (Plasmodium falciparum [1]): 60 nM | solubility thermodynamic [3]: 89 µg/mL (≈ 153 µM)

FC(F)(F)Oc1ccc(Nc2nc(Nc3nccn3-c3cccc(C(F)(F)F)c3)c3ccccc3n2)cc1
EC50 (Plasmodium falciparum [1]): 564 nM

Cc1nc(Nc2ccc(OC(F)(F)F)cc2)cc(Nc2nccn2-c2cccc(C(=O)NCCc3c[nH]cn3)c2)n1
EC50 (Plasmodium falciparum [1]): 822 nM

FC(F)(F)Oc1ccc(Nc2cc(Nc3nccn3-c3cccc(C(F)(F)F)c3)nc(NCCN3CCOCC3)n2)cc1
EC50 (Plasmodium falciparum [1]): 53 nM

FC(F)(F)Oc1ccc(Nc2cc(Nc3nccn3-c3cc(NCCN4CCOCC4)cc(C(F)(F)F)c3)ncn2)cc1
EC50 (Plasmodium falciparum [1]): 87 nM

O=C(NCCc1c[nH]cn1)c1cccc(-n2ccnc2Nc2cc(Nc3ccc(OC(F)(F)F)cc3)ncn2)c1
EC50 (Plasmodium falciparum [1]): 1780 nM

OC(c1cc(C(F)(F)F)nc2c(C(F)(F)F)cccc12)C1CCCCN1 (stereo not given) [MEFLOQUINE]
EC50 (Plasmodium falciparum [1]): 20 nM

CCN(CC)CCNC(=O)c1cccc(-n2ccnc2Nc2cc(Nc3ccc(OC(F)(F)F)cc3)nc(C)n2)c1
hepatic extraction ratio [4]: 0.367 | hepatic extraction ratio [5]: < 0.17 | hepatic extraction ratio [2]: < 0.31 | EC50 (Plasmodium falciparum [1]): 46 nM | solubility thermodynamic [3]: 80 µg/mL (≈ 141 µM)

Cc1nc(Nc2ccc(OC(F)(F)F)cc2)cc(Nc2nccn2-c2cccc(C(=O)NCCN3CCOCC3)c2)n1
hepatic extraction ratio [4]: 0.243 | hepatic extraction ratio [5]: < 0.17 | hepatic extraction ratio [2]: < 0.42 | EC50 (Plasmodium falciparum [1]): 69 nM | solubility thermodynamic [3]: 90 µg/mL (≈ 154 µM)

Oc1nc(Nc2ccc(OC(F)(F)F)cc2)cc(Nc2nccn2-c2cccc(C(F)(F)F)c2)n1
EC50 (Plasmodium falciparum [1]): 5440 nM

FC(F)(F)Oc1ccc(Nc2cc(Nc3nccn3-c3cccc(C(F)(F)F)c3)nc(C(F)(F)F)n2)cc1
EC50 (Plasmodium falciparum [1]): 353 nM

Cc1nc(Nc2ccc(OC(F)(F)F)cc2)cc(Nc2nccn2-c2cccc(C(=O)NCCN3CCCC3)c2)n1
EC50 (Plasmodium falciparum [1]): 168 nM

FC(F)(F)Oc1ccc(Nc2cc(Nc3nccn3-c3cccc(C(F)(F)F)c3)nc(-c3ccccc3)n2)cc1
EC50 (Plasmodium falciparum [1]): 74 nM

FC(F)(F)Oc1ccc(Nc2cc(Nc3nccn3-c3cc(N4CCC(N5CCOCC5)CC4)cc(C(F)(F)F)c3)ncn2)cc1
EC50 (Plasmodium falciparum [1]): 88 nM

COc1ncnc(NS(=O)(=O)c2ccc(N)cc2)c1OC [SULFADOXINE]
EC50 (Plasmodium falciparum [1]): 30 nM

Cc1nc(Nc2ccc(OC(F)(F)F)cc2)cc(Nc2nccn2-c2cccc(C(F)(F)F)c2)n1
EC50 (Plasmodium falciparum [1]): 114 nM

OCCN1CCN(c2cc(-n3ccnc3Nc3cc(Nc4ccc(OC(F)(F)F)cc4)ncn3)cc(C(F)(F)F)c2)CC1
EC50 (Plasmodium falciparum [1]): 175 nM

FC(F)(F)Oc1ccc(Nc2cc(Nc3nccn3-c3cc(N4CCC(N5CCCC5)CC4)cc(C(F)(F)F)c3)ncn2)cc1
EC50 (Plasmodium falciparum [1]): 92 nM

Cc1nc(Nc2ccc(OC(F)(F)F)cc2)cc(Nc2nccn2-c2cccc(C(=O)N3CCN(CCO)CC3)c2)n1
EC50 (Plasmodium falciparum [1]): 768 nM

CN(c1cc(Nc2ccc(OC(F)(F)F)cc2)ncn1)c1nccn1-c1cccc(C(F)(F)F)c1
EC50 (Plasmodium falciparum [1]): 3830 nM

CN1CCN(c2nc(Nc3ccc(OC(F)(F)F)cc3)cc(Nc3nccn3-c3cccc(C(F)(F)F)c3)n2)CC1
half-life [6]: 12 h | hepatic extraction ratio [4]: 0.264 | EC50 (Plasmodium falciparum [7]): 120 nM | EC50 (Plasmodium falciparum [8]): 88 nM | EC50 (Plasmodium falciparum [9]): 15 nM | EC50 (Plasmodium falciparum [10]): 60 nM | bioavailability [11]: 30% | EC50 (Plasmodium falciparum [12]): 50 nM | EC50 (Plasmodium falciparum [13]): 139 nM | EC50 (Plasmodium falciparum [14]): 71 nM | hepatic extraction ratio [5]: < 0.17 | EC50 (Plasmodium falciparum [15]): 50 nM | EC50 (Plasmodium falciparum [16]): 95 nM | EC50 (Plasmodium falciparum [17]): 50 nM | EC50 (Plasmodium falciparum [18]): 33 nM | hepatic extraction ratio [2]: < 0.28 | EC50 (Plasmodium falciparum [19]): 140 nM | EC50 (Plasmodium falciparum [1]): 34 nM | AUC(0-inf) [20]: 14.2 µM·h | EC50 (Plasmodium falciparum [21]): 58 nM | Cmax [22]: 946 nM | EC50 (Plasmodium falciparum [23]): 46 nM | solubility thermodynamic [3]: 40 µg/mL (≈ 69.1 µM)

Nc1nc(Nc2ccc(OC(F)(F)F)cc2)cc(Nc2nccn2-c2cccc(C(F)(F)F)c2)n1
EC50 (Plasmodium falciparum [1]): 49 nM

FC(F)(F)Oc1ccc(Nc2ncnc(Nc3nccn3-c3cccc(C(F)(F)F)c3)n2)cc1
EC50 (Plasmodium falciparum [1]): 1330 nM

Cc1nc(Nc2ccc(OC(F)(F)F)cc2)cc(Nc2nccn2-c2cccc(C(=O)NCCCN3CCN(C)CC3)c2)n1
EC50 (Plasmodium falciparum [1]): 239 nM
